From ChEMBL document CHEMBL2074042, “beta-lactam antibiotics as substrates for OCTN2, an organic cation/carnitine transporter” (J Biol Chem, 2000)
Values belong to the compound of their own block, whether it stands above or below them.

Experiments:
Type in all cases: functional, cell-based
[1] = target: T1, Organic cation/carnitine transporter 2 (Homo sapiens, UniProt O76082); test: TP_TRANSPORTER: inhibition of Carnitine uptake (Carnitine: 0.02 uM, Ampicillin: 2500 uM) in OCTN2-expressing HeLa cells
T1 sequence (O76082 whole entry): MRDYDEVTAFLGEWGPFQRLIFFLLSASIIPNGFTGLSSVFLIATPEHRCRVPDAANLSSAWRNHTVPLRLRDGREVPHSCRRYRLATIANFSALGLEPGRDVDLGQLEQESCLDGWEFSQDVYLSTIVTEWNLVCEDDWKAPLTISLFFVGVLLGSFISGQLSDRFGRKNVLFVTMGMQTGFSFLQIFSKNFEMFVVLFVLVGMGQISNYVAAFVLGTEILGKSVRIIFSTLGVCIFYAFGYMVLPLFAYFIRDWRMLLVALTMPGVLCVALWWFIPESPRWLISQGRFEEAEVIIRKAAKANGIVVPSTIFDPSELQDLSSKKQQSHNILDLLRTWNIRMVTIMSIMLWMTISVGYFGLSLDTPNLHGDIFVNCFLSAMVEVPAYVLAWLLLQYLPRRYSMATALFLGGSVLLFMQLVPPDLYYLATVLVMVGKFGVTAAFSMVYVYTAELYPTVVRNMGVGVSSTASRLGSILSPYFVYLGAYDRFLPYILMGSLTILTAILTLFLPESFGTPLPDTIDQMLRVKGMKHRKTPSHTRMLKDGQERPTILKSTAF

[2] = target: T1, Organic cation/carnitine transporter 2; test: (§1) TP_TRANSPORTER: inhibition of Carnitine uptake (Carnitine: 0.02 uM, Cefadroxil: 2500 uM) in OCTN2-expressing HeLa cells
Procedure, shortened: (§2)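 HeLa cells expressed human or rat OCTN2 cDNA by vaccinia virus/T7 system. [3H]carnitine (20 nM) uptake for 30 min at room temperature in Na+-containing Hepes/Tris buffer, pH 7.5, with β-lactam at 2.5 mM. Lysate radioactivity counted. Endogenous activity from vector-only cells subtracted. Four measurements from two transfections.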

[3] = target: T2, Organic cation/carnitine transporter 2 (Rattus norvegicus, UniProt O70594); test: as §1; conditions: human; procedure, shortened: as §2
T2 sequence (O70594 whole entry): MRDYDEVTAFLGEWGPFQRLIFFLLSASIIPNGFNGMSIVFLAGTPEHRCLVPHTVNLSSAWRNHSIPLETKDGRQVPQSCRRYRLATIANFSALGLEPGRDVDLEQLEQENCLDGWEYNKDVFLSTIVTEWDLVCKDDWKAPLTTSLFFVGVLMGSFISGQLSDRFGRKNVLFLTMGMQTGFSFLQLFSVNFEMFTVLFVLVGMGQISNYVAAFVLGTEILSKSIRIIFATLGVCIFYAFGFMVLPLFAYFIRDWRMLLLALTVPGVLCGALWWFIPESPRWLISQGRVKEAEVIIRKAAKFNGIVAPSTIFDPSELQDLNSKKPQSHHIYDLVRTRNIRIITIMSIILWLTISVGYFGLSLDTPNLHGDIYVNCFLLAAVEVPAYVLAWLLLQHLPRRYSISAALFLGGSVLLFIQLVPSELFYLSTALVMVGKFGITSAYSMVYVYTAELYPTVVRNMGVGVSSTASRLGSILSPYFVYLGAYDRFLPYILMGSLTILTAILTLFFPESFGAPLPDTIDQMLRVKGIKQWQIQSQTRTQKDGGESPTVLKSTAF

[4] = target: T1, Organic cation/carnitine transporter 2; test: TP_TRANSPORTER: inhibition of Carnitine uptake (Carnitine: 0.02 uM, Cefdinir: 2500 uM) in OCTN2-expressing HeLa cells
[5] = target: T3, Solute carrier family 15 member 2 (Rattus norvegicus) (UniProt Q63424); test: TP_TRANSPORTER: inhibition of Gly-Sar uptake (Gly-Sar: 25 uM, Cefepime: 2500uM) in PEPT2-expressing HeLa cells
T3 sequence (whole entry): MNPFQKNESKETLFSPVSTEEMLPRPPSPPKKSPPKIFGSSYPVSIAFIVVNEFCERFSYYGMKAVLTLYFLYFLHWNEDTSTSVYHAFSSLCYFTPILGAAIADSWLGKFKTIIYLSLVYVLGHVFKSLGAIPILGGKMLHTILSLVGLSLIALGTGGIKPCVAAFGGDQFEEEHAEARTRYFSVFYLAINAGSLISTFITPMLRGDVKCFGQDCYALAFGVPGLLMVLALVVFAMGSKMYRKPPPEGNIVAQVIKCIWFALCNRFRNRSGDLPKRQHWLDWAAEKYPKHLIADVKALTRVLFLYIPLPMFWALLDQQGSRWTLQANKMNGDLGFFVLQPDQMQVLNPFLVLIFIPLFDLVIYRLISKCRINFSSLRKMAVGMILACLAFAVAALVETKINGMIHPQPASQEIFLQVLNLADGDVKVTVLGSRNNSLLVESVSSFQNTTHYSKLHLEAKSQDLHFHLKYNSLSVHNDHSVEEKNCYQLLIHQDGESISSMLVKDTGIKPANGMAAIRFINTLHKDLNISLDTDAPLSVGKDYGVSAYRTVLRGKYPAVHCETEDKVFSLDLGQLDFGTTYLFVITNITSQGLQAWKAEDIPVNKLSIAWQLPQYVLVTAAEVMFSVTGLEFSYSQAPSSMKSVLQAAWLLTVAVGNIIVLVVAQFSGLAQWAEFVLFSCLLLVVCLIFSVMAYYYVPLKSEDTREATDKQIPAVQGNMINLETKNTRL
Procedure, shortened: (§3)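 HeLa cells expressing rat PEPT2 cDNA. [14C]glycylsarcosine (25 μM) uptake for 5 min under an inward H+ gradient in Mes/Tris buffer, pH 6.0, with test compound at 2.5 mM. Vector-cell uptake subtracted. Results as percent of control, three independent measurements, mean ± S.E.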

[6] = target: T4, OCTN2 (organic cation/carnitine transporter 2) (Rattus norvegicus, UniProt O70594); test: TP_TRANSPORTER: inhibition of Carnitine uptake (Carnitine: 0.02 uM, Cefepime: 2500 uM) in OCTN2-expressing HeLa cells; design: scale not given: the % may be the effect or the level left; conditions: human, probe carnitine (0.02 uM), read-out: Activity; procedure, shortened: as §2
T4 sequence (O70594 whole entry): T2 sequence (O70594 whole entry)

[7] = target: T1, Organic cation/carnitine transporter 2; test: TP_TRANSPORTER: inhibition of Carnitine uptake (Carnitine: 0.02 uM) in OCTN2-expressing HeLa cells
[8] = target: T5, Solute carrier family 15 member 1 (Homo sapiens) (UniProt P46059); test: TP_TRANSPORTER: inhibition of Gly-Sar uptake (Gly-Sar: 50 uM, Cefepime: 2500uM) in PEPT1-expressing HeLa cells
T5 sequence (whole entry): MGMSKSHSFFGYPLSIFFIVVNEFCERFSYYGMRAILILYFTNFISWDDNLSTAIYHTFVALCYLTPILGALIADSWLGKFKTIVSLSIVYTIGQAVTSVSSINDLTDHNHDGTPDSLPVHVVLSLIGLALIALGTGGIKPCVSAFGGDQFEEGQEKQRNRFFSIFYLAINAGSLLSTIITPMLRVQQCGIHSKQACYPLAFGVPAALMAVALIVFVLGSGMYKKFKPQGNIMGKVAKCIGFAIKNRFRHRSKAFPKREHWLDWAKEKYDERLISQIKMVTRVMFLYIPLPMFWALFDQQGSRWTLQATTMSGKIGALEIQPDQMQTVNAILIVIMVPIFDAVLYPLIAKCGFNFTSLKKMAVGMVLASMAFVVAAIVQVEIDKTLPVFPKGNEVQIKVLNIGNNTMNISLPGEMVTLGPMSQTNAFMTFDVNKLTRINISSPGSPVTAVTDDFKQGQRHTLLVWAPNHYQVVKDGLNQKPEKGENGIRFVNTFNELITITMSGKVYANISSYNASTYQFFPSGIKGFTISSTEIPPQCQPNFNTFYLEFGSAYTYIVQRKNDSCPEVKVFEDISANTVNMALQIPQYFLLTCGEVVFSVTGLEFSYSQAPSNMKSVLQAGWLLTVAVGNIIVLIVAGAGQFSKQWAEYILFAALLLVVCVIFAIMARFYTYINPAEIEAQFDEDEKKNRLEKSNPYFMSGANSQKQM
Procedure, shortened: (§4)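 HeLa cells expressing human PEPT1 cDNA. [14C]glycylsarcosine (50 μM) uptake for 5 min in Mes/Tris buffer, pH 6.0, giving an H+ gradient, with test compound at 2.5 mM. Vector-transfected uptake subtracted. Percent of control, n=3, mean ± S.E.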

[9] = target: T1, Organic cation/carnitine transporter 2; test: TP_TRANSPORTER: inhibition of Carnitine uptake (Carnitine: 0.02 uM, Cefixime: 2500 uM) in OCTN2-expressing HeLa cells
[10] = target: T5, Solute carrier family 15 member 1 (Homo sapiens); test: TP_TRANSPORTER: inhibition of Gly-Sar uptake (Gly-Sar: 50 uM, Cefluprenam: 2500uM) in PEPT1-expressing HeLa cells; procedure, shortened: as §4
[11] = target: T3, Solute carrier family 15 member 2 (Rattus norvegicus); test: TP_TRANSPORTER: inhibition of Gly-Sar uptake (Gly-Sar: 25 uM, Cefluprenam: 2500uM) in PEPT2-expressing HeLa cells; procedure, shortened: as §3
[12] = target: T4, OCTN2 (organic cation/carnitine transporter 2); test: (§5) TP_TRANSPORTER: inhibition of Carnitine uptake (Carnitine: 0.02 uM, Cefluprenam: 2500 uM) in OCTN2-expressing HeLa cells; design: scale not given: the % may be the effect or the level left; conditions: human, probe carnitine (0.02 uM), read-out: Activity; procedure, shortened: as §2
[13] = target: T6, OCTN2 (organic cation/carnitine transporter 2) (Homo sapiens, UniProt O76082); test: as §5; design: scale not given: the % may be the effect or the level left; conditions: probe carnitine (0.02 uM), read-out: Activity; procedure, shortened: as §2
T6 sequence (O76082 whole entry): T1 sequence (O76082 whole entry)

Activity [1]: is not an inhibitor [-]
Compound: CC1(C)S[C@@H]2[C@H](NC(=O)[C@H](N)c3ccccc3)C(=O)N2[C@H]1C(=O)O [AMPICILLIN]

Activity [2]: is not an inhibitor [-] | Activity [3]: is not an inhibitor [-]
Compound: CC1=C(C(=O)O)N2C(=O)[C@@H](NC(=O)[C@H](N)c3ccc(O)cc3)[C@H]2SC1 [CEFADROXIL]

Activity [4]: is not an inhibitor [-]
Compound: C=CC1=C(C(=O)O)N2C(=O)[C@@H](NC(=O)/C(=N\O)c3csc(N)n3)[C@H]2SC1 [CEFDINIR]

Activity [5]: is not an inhibitor [-] | activity at 2500 µM [6]: 28% | IC50 [7]: 1700 µM | Activity [8]: is not an inhibitor [-]
Compound: CO/N=C(\C(=O)N[C@@H]1C(=O)N2C(C(=O)[O-])=C(C[N+]3(C)CCCC3)CS[C@H]12)c1csc(N)n1 [CEFEPIME]

Activity [9]: is not an inhibitor [-]
Compound: C=CC1=C(C(=O)O)N2C(=O)[C@@H](NC(=O)/C(=N\OCC(=O)O)c3csc(N)n3)[C@H]2SC1 [CEFIXIME]

Activity [10]: is not an inhibitor [-] | Activity [11]: is not an inhibitor [-] | activity at 2500 µM [12]: 76% | activity at 2500 µM [13]: 74%
Compound: CC[N+](C)(C/C=C/C1=C(C(=O)[O-])N2C(=O)[C@@H](NC(=O)/C(=N\OCF)c3nsc(N)n3)[C@H]2SC1)CC(N)=O (stereo partly drawn) [CEFLUPRENAM]
